“Also recorded” adds a separate entry of the source.

In data set [1] the test system is insulin-resistant HepG2 cells. Put plainly: 2-NBDG glucose uptake assay. The data set is classed as cell-based, human. Conditions: for relative glucose uptake percentage: insulin-stimulated 2-NBDG uptake. The procedure, abridged: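 Insulin-resistant HepG2 cells (grown in 10% FBS MEM; resistance induced by a previously reported method) treated with test compound at 12.5, 25 and 50 μM and stimulated with 10–6 M insulin. Uptake of the fluorescent glucose analogue 2-NBDG read fluorimetrically on a plate reader. Rosiglitazone (10 μM) served as reference. Triplicate experiments, mean ± standard deviation.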

Data set [2] concerns the target T1, human monoamine oxidase A (hMAO-A) (Homo sapiens, UniProt P21397).
T1 sequence (P21397 1-527): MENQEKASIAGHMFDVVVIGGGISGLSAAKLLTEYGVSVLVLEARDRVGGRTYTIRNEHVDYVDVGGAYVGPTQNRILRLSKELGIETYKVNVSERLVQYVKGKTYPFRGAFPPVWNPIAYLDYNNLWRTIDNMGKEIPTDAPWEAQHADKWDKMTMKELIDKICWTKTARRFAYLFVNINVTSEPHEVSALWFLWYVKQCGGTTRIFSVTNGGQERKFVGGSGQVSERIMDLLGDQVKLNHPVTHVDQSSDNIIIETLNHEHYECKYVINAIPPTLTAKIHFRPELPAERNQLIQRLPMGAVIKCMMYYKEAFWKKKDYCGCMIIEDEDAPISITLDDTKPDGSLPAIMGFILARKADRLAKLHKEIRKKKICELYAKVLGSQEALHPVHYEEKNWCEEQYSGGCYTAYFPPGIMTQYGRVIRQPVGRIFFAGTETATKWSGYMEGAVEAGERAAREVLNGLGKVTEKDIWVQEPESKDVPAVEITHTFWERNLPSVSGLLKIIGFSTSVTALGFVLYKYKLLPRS
Kind of data set: hMAO-A inhibition chemiluminescent assay. It counts as biochemical.

Data set [3] deals with IRS-1/PI3K/Akt signaling pathway in insulin-resistant HepG2 cells. Put plainly: Western blot of IRS-1/PI3K/Akt signaling pathway. The data set is classed as cell-based, human.
The target in the next data set is T2, hMAO-A (Homo sapiens, UniProt P21397).
T2 sequence (P21397 1-527): T1 sequence (P21397 1-527)
Put plainly: Enzyme kinetics of hMAO-A inhibition. It counts as biochemical. To be noted: Lineweaver–Burk plot. The method, boiled down:
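hMAO-A activity measured by chemiluminescent MAO-Glo assay, with MAO substrate at three concentrations, with or without test compound. Lineweaver–Burk plots (with Dixon plots) gave Km, Vmax and inhibition mode. Ki, Kic and Kiu came from secondary plots.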

Data set [4] relates to PEPCK and G6Pase expression in insulin-resistant HepG2 cells. Kind of data set: Western blot of PEPCK and G6Pase expression levels. The data set is classed as cell-based, human. (In western blotting, separated proteins are transferred to a membrane and probed.)
The subject of the next data set is HepG2 cells. Kind of data set: Cytotoxicity, cell viability by MTT assay. To be noted: up to 100 μM. It counts as cell-based, human. The procedure, abridged: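 HepG2 cells were subcultured in MEM with 10% FBS, refreshing the medium every 48 h until confluent. They were then seeded in 96-well plates, and viability after test-compound exposure was assessed by MTT assay.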
(In general: Tetrazolium assays rely on reduction of a dye to a coloured formazan, in cell work by metabolically active cells.)

The target in data set [5] is T3, PTP1B (Homo sapiens, UniProt P18031).
T3 sequence (P18031 1-435): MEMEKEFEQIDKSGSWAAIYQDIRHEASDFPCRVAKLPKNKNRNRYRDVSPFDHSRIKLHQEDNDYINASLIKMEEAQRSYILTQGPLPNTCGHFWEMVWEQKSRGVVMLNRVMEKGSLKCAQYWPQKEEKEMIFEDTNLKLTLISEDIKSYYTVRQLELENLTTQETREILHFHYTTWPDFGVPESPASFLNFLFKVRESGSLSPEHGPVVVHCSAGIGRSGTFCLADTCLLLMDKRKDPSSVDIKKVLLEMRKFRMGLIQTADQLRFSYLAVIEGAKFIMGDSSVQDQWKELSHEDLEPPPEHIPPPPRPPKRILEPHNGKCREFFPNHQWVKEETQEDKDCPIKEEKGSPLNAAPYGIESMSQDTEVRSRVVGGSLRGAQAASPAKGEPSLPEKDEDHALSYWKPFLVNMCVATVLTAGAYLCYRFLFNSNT
Put plainly: Enzyme kinetics of PTP1B inhibition. The data set is classed as biochemical. Conditions: for Ki: secondary plots. The method, boiled down:
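Human recombinant PTP1B (0.5 unit) in pH 6.0 buffer (50 mM citrate, 0.1 M NaCl, 1 mM EDTA, 1 mM DTT) was preincubated with or without test compound for 10 min at 37 °C. pNPP substrate was then added at three concentrations and incubated for 20 min at 37 °C. NaOH stopped the reaction, and p-nitrophenol was read at 405 nm. Km and Vmax came from Lineweaver–Burk plots, with Dixon plots also used. Ki, Kic and Kiu came from secondary plots.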

Data set [6] concerns PTP1B expression in insulin-resistant HepG2 cells. Put plainly: Western blot of PTP1B expression level. The data set is classed as cell-based, human. Conditions: 24 h treatment.
The target of data set [7] is T3, PTP1B. Put plainly: PTP1B inhibition assay using pNPP. The data set is classed as biochemical.

With `CN(CCOc1ccc(CC2SC(=O)NC2=O)cc1)c1ccccn1` (stereo not drawn) [Rosiglitazone, reference compound], in data set [1] (10 μM, 2-NBDG), the insulin-stimulated glucose uptake worked out at 118.52%.

Take `COc1cc(O)c2c(O)c3c(=O)cc(C)oc3cc2c1` [rubrofusarin]: the figures for the IC50 (in data set [2]; against PTP1B [7]) were 5.9 ± 0.99 µM and 17 ± 0.49 µM, respectively. Also, the “expression of total IRS-1 and p-IRS-1 (Tyr 895)” value in data set [3] was “dose-dependently increased the expression of total IRS-1 and p-IRS-1 (Tyr 895)”. For the same compound, the “relative abundances of p-PI3K and p-Akt” value in data set [3] is “in a dose-dependent manner increased the relative abundances of p-PI3K and p-Akt”. For the same compound, the entries for the “relative glucose uptake percentage” value in data set [1] (12.5 μM), in data set [1] (25 μM) and in data set [1] (50 μM) were 68.54%, 81.27% and 98.47%, respectively. At hMAO-A, the hMAO-A inhibition type result is “mixed-competitive”. Moreover, the “expressions of PEPCK and G6Pase” value in data set [4] was “downregulate the expressions of PEPCK and G6Pase”. Besides, in the data set with HepG2 cells, the “cytotoxicity (cell viability)” value is reported as “showed toxicity at 100 μM; also recorded: nontoxic up to a 50 μM concentration”. Further, the PTP1B inhibition type entry on PTP1B [5] (Lineweaver–Burk plot) is “mixed-competitive”. The Ki at PTP1B [5] (PTP1B inhibition Ki value (Kic), binding constant of the inhibitor with the free enzyme) was determined as 6.99 µM; on PTP1B [5] (PTP1B inhibition Ki value (Kiu), binding constant of the inhibitor with the enzyme–substrate complex) it was 18.3 µM. The PTP1B expression result in data set [6] is listed as “inhibited PTP1B expression in a dose-dependent manner; also recorded: at 50 μM concentration significantly reduced the expression”.

What is called IC50 is the concentration at which inhibition is half-maximal. For orientation: Ki means a dissociation constant, usually derived from enzyme kinetics or from competition with a known ligand. A higher Ki goes with lower affinity.

Source of the values: publication PMC6682096 (ACS Omega, 2019).
